Assay results: ChEMBL document CHEMBL4765248, “Design, synthesis, biological evaluation and molecular docking study of novel thieno[3,2-d]pyrimidine derivatives as potent FAK inhibitors” (Eur J Med Chem, 2020)

How the values were obtained:
A549 [1] = experiment: Antiproliferative activity against human A549 cells assessed as reduction in cell viability at 0.1 to 2.5 uM by MTT assay; assay type: functional, cell-based; details: dose 0.1-2.5 µM, time 24-72 hrs, TDE = time-dependent effect
[2] = target: Serine/threonine-protein kinase B-raf (Homo sapiens) (UniProt P15056); experiment: Inhibition of GST-tagged human full length BRAF expressed in baculovirus expression system at 1 uM by Selectscreen kinase assay
Procedure, shortened: (§1)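 Single-point screen at 1 μM final against a panel of 25 kinases using a commercial profiling service; mean of three independent experiments each run in triplicate.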

A549 [3] = experiment: Antiproliferative activity against human A549 cells assessed as cell viability at 0.1 uM measured after 24 hrs by MTT assay (reference value: 100%); assay type: functional; details: read-out: Activity
[4] = target: Inhibitor of nuclear factor kappa-B kinase subunit epsilon (Homo sapiens) (UniProt Q14164); experiment: Inhibition of GST-tagged full length human IKK epsilon expressed in baculovirus expression system at 1 uM by Selectscreen kinase assay; procedure, shortened: as §1
Inhibitor of nuclear factor kappa-B kinase subunit epsilon (Homo sapiens), sequence (Q14164 whole entry): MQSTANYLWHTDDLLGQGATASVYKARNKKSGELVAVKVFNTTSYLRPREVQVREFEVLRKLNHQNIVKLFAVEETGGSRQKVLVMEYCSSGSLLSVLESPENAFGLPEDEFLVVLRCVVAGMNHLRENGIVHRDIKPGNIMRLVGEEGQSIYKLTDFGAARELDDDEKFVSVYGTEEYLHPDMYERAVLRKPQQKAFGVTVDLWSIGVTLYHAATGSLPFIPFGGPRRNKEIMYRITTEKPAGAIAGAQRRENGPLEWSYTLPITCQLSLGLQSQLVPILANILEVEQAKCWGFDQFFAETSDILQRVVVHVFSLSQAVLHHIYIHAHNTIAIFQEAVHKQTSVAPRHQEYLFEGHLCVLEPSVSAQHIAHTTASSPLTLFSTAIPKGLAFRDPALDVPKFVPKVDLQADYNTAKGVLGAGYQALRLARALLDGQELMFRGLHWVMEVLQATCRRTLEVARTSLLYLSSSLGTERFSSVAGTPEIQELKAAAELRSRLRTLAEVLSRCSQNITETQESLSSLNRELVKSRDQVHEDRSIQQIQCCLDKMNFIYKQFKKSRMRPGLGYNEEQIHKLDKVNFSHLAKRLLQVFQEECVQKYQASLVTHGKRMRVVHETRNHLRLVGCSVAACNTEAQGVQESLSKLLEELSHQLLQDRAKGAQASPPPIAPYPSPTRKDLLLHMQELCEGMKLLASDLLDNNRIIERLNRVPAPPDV

MDA-MB-231 [5] = experiment: Antiproliferative activity against human MDA-MB-231 cells assessed as cell viability at 0.5 uM measured after 24 hrs by MTT assay (reference value: 100%); assay type: functional; details: read-out: Activity
MDA-MB-231 [6] = experiment: Induction of apoptosis in human MDA-MB-231 cells assessed as late apoptotic cells at 0.4 uM incubated for 48 hrs by Annexin V-FITC/PI staining based flow cytometric analysis (reference value: 1.49%); assay type: functional
Focal adhesion kinase 1 = Focal adhesion kinase 1 (Homo sapiens, UniProt Q05397); experiment: Inhibition of N-terminal GST-fused human truncated FAK (376 to 1052 residues) expressed in baculovirus expression system using tyrosine kinase peptide as substrate measured after 50 mins in presence of ATP by homogenous time resolved flourescence assay
Focal adhesion kinase 1, sequence (Q05397 whole entry, the tested form may be a part): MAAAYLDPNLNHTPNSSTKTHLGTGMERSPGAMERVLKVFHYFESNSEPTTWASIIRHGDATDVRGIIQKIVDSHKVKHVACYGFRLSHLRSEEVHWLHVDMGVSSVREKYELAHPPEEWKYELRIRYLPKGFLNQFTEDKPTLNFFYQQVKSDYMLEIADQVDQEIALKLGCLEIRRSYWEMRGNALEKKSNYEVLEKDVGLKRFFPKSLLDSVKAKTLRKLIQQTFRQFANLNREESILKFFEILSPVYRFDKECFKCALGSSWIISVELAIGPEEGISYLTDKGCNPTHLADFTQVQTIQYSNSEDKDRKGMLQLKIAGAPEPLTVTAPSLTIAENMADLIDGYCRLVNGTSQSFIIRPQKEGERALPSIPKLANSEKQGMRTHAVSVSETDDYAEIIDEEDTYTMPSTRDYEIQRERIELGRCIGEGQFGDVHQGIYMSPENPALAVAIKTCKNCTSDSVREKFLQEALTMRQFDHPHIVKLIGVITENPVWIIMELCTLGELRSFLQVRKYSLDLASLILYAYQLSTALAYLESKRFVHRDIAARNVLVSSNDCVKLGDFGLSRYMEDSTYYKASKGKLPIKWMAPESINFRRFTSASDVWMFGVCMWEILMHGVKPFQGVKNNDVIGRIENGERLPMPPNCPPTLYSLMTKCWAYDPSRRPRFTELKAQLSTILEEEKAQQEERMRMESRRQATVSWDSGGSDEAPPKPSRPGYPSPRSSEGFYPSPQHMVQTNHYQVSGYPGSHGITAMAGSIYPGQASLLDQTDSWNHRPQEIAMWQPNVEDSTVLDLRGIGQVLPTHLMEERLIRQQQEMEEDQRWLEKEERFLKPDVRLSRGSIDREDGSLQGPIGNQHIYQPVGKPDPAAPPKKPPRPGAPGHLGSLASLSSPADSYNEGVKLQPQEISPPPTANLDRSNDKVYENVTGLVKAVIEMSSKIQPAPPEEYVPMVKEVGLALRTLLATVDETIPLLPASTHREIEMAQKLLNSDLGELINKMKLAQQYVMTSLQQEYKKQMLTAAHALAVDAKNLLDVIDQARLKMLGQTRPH

[7] = target: RAC-alpha serine/threonine-protein kinase (Homo sapiens) (UniProt P31749); experiment: Inhibition of His-tagged human full length AKT1 expressed in baculovirus expression system at 1 uM by Selectscreen kinase assay; procedure, shortened: as §1
RAC-alpha serine/threonine-protein kinase (Homo sapiens), sequence (P31749 whole entry): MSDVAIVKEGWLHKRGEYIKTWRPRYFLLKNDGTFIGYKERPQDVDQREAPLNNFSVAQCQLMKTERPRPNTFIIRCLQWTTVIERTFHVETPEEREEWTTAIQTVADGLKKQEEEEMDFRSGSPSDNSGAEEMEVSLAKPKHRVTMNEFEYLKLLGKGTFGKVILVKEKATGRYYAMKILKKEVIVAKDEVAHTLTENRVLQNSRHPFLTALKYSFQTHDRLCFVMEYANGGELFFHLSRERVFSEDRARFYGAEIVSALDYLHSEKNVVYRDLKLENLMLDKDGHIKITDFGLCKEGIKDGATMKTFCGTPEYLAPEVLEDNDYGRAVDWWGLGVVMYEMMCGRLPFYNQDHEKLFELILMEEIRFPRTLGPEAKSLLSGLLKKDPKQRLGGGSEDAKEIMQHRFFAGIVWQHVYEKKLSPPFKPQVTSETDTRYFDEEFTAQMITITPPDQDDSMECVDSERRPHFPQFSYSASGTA

MDA-MB-231 [8] = experiment: Induction of cell cycle arrest in human MDA-MB-231 cells assessed as accumulation of cells at G2/M phase at 0.4 uM measured after 48 hrs by PI staining based flow cytometry method (reference value: 17.40%); assay type: functional
MDA-MB-231 [9] = experiment: Antiproliferative activity against human MDA-MB-231 cells assessed as cell viability at 0.5 uM measured after 72 hrs by MTT assay (reference value: 100%); assay type: functional; details: read-out: Activity
MDA-MB-231 [10] = experiment: Induction of apoptosis in human MDA-MB-231 cells assessed as early apoptotic cells at 0.4 uM incubated for 48 hrs by Annexin V-FITC/PI staining based flow cytometric analysis (reference value: 1.58%); assay type: functional
MDA-MB-231 [11] = experiment: Induction of apoptosis in human MDA-MB-231 cells assessed as necrotic cells at 0.1 uM incubated for 48 hrs by Annexin V-FITC/PI staining based flow cytometric analysis (reference value: 1.08%); assay type: functional
MDA-MB-231 [12] = experiment: Induction of apoptosis in human MDA-MB-231 cells assessed as late apoptotic cells at 0.2 uM incubated for 48 hrs by Annexin V-FITC/PI staining based flow cytometric analysis (reference value: 1.49%); assay type: functional
MDA-MB-231 [13] = experiment: Induction of cell cycle arrest in human MDA-MB-231 cells assessed as accumulation of cells at G0/G1 phase at 0.2 uM measured after 48 hrs by PI staining based flow cytometry method (reference value: 43.43%); assay type: functional
MDA-MB-231 [14] = experiment: Induction of cell cycle arrest in human MDA-MB-231 cells assessed as accumulation of cells at G0/G1 phase at 0.4 uM measured after 48 hrs by PI staining based flow cytometry method (reference value: 43.43%); assay type: functional
[15] = Intrinsic clearance in rat liver microsomes at 1 uM measured after 60 mins in presence of NADPH by LC-MS/MS analysis; assay type: ADME, Microsome; details: read-out: CLH
Procedure, shortened: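 Rat liver microsomes (0.5 mg/mL) were incubated at 37 °C with 1 μM compound in 100 mM potassium phosphate, pH 7.4, with 10 mM MgCl2. Reaction was started with prewarmed NADPH cofactor and sampled at 0, 5, 10, 20, 30 and 60 min. Protein was precipitated with cold acetonitrile and supernatants analysed by LC-MS/MS to give half-life, 1 h remaining and intrinsic clearance.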

MDA-MB-231 [16] = experiment: Induction of apoptosis in human MDA-MB-231 cells assessed as late apoptotic cells at 0.1 uM incubated for 48 hrs by Annexin V-FITC/PI staining based flow cytometric analysis (reference value: 1.49%); assay type: functional
MDA-MB-231 [17] = experiment: Induction of cell cycle arrest in human MDA-MB-231 cells assessed as accumulation of cells at S phase at 0.2 uM measured after 48 hrs by PI staining based flow cytometry method (reference value: 39.17%); assay type: functional
MDA-MB-231 [18] = experiment: Induction of apoptosis in human MDA-MB-231 cells assessed as necrotic cells at 0.4 uM incubated for 48 hrs by Annexin V-FITC/PI staining based flow cytometric analysis (reference value: 1.08%); assay type: functional
[19] = target: Interleukin-1 receptor-associated kinase 4 (Homo sapiens) (UniProt Q9NWZ3); experiment: Inhibition of His-tagged full length human IRAK4 expressed in baculovirus expression system at 1 uM by Selectscreen kinase assay; procedure, shortened: as §1
MDA-MB-231 [20] = experiment: Induction of cell cycle arrest in human MDA-MB-231 cells assessed as accumulation of cells at S phase at 0.4 uM measured after 48 hrs by PI staining based flow cytometry method (reference value: 39.17%); assay type: functional
A549 [21] = experiment: Antiproliferative activity against human A549 cells assessed as cell viability at 0.5 uM measured after 24 hrs by MTT assay (reference value: 100%); assay type: functional; details: read-out: Activity
Homo sapiens = organism: Homo sapiens; experiment: Inhibition of His-tagged human PKA catalytic domain expressed in Escherichia coli expression system at 1 uM by Selectscreen kinase assay; procedure, shortened: as §1
[22] = system: Hepatocyte growth factor receptor (Homo sapiens), P08581 [Y1235D]; experiment: Inhibition of GST-tagged partial length human MET (956-1390 residues) Y1235D mutant expressed in insect expression system at 1 uM by Selectscreen kinase assay; procedure, shortened: as §1
Hepatocyte growth factor receptor (Homo sapiens), P08581 [Y1235D], sequence (P08581 whole entry Y1235D, the tested form may be a part): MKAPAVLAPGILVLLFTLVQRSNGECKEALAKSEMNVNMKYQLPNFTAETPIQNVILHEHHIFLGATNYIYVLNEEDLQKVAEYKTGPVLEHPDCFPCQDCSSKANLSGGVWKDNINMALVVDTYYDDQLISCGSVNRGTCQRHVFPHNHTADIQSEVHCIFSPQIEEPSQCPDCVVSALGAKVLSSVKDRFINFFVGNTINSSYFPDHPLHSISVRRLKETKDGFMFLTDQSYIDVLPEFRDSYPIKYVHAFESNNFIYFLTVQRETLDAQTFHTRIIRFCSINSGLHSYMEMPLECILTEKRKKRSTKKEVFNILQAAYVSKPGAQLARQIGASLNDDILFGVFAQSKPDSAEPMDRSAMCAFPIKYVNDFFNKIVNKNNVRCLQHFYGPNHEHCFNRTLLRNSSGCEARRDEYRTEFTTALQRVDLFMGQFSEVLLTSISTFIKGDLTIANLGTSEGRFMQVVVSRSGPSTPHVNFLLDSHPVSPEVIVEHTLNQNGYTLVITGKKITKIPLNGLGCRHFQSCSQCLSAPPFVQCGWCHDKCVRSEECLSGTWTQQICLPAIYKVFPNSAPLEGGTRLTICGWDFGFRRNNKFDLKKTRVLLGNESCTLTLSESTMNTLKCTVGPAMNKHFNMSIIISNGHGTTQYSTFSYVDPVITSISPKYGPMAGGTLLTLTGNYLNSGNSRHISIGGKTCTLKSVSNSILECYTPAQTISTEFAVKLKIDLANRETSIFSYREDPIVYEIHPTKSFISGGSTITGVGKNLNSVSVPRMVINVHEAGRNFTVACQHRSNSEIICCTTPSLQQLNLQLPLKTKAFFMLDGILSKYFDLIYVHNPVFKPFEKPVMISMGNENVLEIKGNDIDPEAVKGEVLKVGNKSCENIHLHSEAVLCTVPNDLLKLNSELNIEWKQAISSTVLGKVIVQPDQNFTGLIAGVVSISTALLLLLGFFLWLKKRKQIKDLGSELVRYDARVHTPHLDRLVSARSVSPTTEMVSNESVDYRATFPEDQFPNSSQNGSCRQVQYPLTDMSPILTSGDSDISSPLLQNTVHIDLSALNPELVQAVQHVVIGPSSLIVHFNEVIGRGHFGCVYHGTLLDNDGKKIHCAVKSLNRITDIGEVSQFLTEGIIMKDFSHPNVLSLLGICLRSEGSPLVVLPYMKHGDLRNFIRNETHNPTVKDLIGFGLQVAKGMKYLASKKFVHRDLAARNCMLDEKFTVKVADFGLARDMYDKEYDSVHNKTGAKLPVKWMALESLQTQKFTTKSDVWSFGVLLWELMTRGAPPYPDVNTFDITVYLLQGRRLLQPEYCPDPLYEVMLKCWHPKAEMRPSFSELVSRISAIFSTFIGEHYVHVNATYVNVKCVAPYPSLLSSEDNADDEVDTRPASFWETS

MDA-MB-231 [23] = experiment: Antiproliferative activity against human MDA-MB-231 cells assessed as cell viability at 0.1 uM measured after 72 hrs by MTT assay (reference value: 100%); assay type: functional; details: read-out: Activity
[24] = target: Cyclin-dependent kinase 2 (Homo sapiens) (UniProt P24941); experiment: Inhibition of human CDK2 at 1 uM by Selectscreen kinase assay; procedure, shortened: as §1
A549 [25] = experiment: Antiproliferative activity against human A549 cells assessed as cell viability at 0.1 uM measured after 48 hrs by MTT assay (reference value: 100%); assay type: functional; details: read-out: Activity
[26] = target: Tyrosine-protein kinase ZAP-70 (Homo sapiens) (UniProt P43403); experiment: Inhibition of His-tagged full-length recombinant human ZAP-70 expressed in baculovirus expression system at 1 uM by Selectscreen kinase assay; procedure, shortened: as §1
[27] = target: Mitogen-activated protein kinase 1 (Homo sapiens) (UniProt P28482); experiment: Inhibition of GST-tagged full length human ERK2 expressed in Escherichia coli at 1 uM by Selectscreen kinase assay; procedure, shortened: as §1
Mitogen-activated protein kinase 1 (Homo sapiens), sequence (P28482 whole entry): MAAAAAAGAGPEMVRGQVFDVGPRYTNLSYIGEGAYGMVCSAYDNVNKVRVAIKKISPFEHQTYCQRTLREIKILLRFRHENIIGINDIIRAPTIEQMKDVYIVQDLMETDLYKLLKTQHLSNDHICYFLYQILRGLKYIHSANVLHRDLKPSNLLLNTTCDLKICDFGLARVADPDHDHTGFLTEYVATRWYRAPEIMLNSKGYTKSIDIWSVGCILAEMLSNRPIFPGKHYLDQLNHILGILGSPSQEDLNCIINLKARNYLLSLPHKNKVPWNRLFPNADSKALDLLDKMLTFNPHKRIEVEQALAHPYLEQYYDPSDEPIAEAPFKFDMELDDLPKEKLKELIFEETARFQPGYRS

[28] = target: Tyrosine-protein kinase BTK (Homo sapiens) (UniProt Q06187); experiment: Inhibition of His-tagged full length, recombinant human BTK expressed in baculovirus expression system at 1 uM by Selectscreen kinase assay; procedure, shortened: as §1
Tyrosine-protein kinase BTK (Homo sapiens), sequence (Q06187 whole entry): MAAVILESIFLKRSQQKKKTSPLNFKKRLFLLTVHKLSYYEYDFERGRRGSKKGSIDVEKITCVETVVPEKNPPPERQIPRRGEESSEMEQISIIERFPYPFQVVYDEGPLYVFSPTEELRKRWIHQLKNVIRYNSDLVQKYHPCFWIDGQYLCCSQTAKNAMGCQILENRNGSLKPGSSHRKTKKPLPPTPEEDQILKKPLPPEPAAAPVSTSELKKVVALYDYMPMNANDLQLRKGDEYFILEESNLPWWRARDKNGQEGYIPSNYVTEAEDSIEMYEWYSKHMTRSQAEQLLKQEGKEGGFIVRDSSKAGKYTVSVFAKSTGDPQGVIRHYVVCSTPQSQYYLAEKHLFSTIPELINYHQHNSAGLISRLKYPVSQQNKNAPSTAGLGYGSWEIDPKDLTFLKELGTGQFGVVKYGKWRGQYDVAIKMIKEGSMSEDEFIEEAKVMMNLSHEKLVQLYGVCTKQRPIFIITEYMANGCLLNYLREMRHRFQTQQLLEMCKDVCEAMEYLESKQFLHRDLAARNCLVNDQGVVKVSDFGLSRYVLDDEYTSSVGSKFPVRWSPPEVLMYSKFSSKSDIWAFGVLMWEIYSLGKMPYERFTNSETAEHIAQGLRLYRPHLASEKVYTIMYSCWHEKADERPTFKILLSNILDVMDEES

inhibition [2]: 51%
inhibition [4]: 66%
IC50 (Focal adhesion kinase 1): 28.2 nM
inhibition [7]: 15%
microsomal CLint at 1 µM [15]: 10.4 µL/min/mg
inhibition [19]: 72%
inhibition (Homo sapiens): 63%
inhibition [22]: 72%
inhibition [24]: 97%
inhibition [26]: 6%
inhibition [27]: 1%
inhibition [28]: 88%
Compound: COc1ccccc1-c1csc2cnc(Nc3ccc(C(=O)NC4CCNCC4)c(F)c3)nc12
Activity (A549 [1]): Tde
viability at 0.1 µM (A549 [3]): 96.4%
viability at 0.5 µM (MDA-MB-231 [5]): 73.7%
Activity (MDA-MB-231 [6]): 26.21%
Activity (MDA-MB-231 [8]): 3.55%
viability at 0.5 µM (MDA-MB-231 [9]): 31%
Activity (MDA-MB-231 [10]): 15.61%
Activity (MDA-MB-231 [11]): 2.97%
Activity (MDA-MB-231 [12]): 13.55%
Activity (MDA-MB-231 [13]): 51.4%
Activity (MDA-MB-231 [14]): 56.27%
Activity (MDA-MB-231 [16]): 4.36%
Activity (MDA-MB-231 [17]): 39.11%
Activity (MDA-MB-231 [18]): 4.4%
Activity (MDA-MB-231 [20]): 40.18%
viability at 0.5 µM (A549 [21]): 79.1%
viability at 0.1 µM (MDA-MB-231 [23]): 69.7%
viability at 0.1 µM (A549 [25]): 78.7%
